NSD2 HMT inh = NSD2 histone methyltransferase inhibitors, primary screen, biochemical, AlphaScreen, single concentration, set 2 | Histone-lysine N-methyltransferase NSD2 (Homo sapiens), O96028 | 0.54% of 310,000 active | NSD2 peptide methylation, 120 min | AID 743445, 2014 | inhibition, % at 12.5 µM; in the data active = inhibition above about 50%
TDP2 absorb = human TDP2 enzyme inhibitors, primary screen, biochemical, epi absorbance, recombinant enzyme | T5PNP hydrolysis, p-nitrophenol absorbance 415 nm | inhibition, % at 12.8 µM | 0.34% of 370,000 active;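 active = inhibition above the mean of all tested compounds plus 3 SD, set per campaign, cut at about 25% in these data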
Target sequence (O95551 whole entry, looked up): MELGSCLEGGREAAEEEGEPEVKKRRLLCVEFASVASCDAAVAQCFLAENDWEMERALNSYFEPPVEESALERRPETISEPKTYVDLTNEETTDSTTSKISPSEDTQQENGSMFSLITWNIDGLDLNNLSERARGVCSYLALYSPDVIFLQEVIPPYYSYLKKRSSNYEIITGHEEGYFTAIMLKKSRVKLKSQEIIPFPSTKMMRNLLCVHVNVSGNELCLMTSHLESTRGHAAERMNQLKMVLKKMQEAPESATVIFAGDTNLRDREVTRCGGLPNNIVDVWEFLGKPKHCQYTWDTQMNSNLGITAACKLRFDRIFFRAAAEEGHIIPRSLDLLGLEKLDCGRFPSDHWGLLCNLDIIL
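Read-out basis: percent inhibition. System: recombinant human TDP2. Buffer or medium: Mg2+-containing Tris-HCl buffer, pH 7.5. Repeats: single replicate. Timing: reaction 2 h, 37 °C. Benchmarks: high control without enzyme, low control DMSO plus TDP2. Probe or stimulus: 5 mM T5PNP. Doses: 12.8 µM only. Measured by: epi absorbance of p-nitrophenol freed from T5PNP by hydrolysis.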
MBD2 DNA inh = inhibitors of MBD2 binding to methylated DNA, primary screen, biochemical, TR-FRET, DNA-binding domain, human; MBD2 binding to methylated oligonucleotide; 0.31% of 370,000 active; inhibition, % at 4.4 µM; Methyl-CpG-binding domain protein 2 (Homo sapiens), Q9UBB5; AID 686964, 2013; in the data active = inhibition above about 13%
LEDGF integ inh = blockers of LEDGF/p75-dependent integrase strand transfer – biochemical, TR-FRET, high throughput, primary screen; HIV-1 integrase (with human LEDGF/p75); TR-FRET IN-LEDGF/p75 DNA integration, Eu/Cy5; inhibition, % at 3.7 µM; 0.64% of 370,000 active;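 active = inhibition above the screen-wide mean plus 3 SD, cut at about 13% in these data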;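 note: signal is the Cy5 over europium emission ratio at 671 and 618 nm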
UHRF1 MBD2 ctr = UHRF1 methylated DNA binding inhibitors, primary screen, counter-screen for MBD2 inhibitor project, biochemical, TR-FRET, human UHRF1, single concentration. 0.75% of 370,000 active. E3 ubiquitin-protein ligase UHRF1 (Homo sapiens), Q96T88. inhibition, % at 4.4 µM. UHRF1 binding to methylated oligo; in the data active = inhibition above about 21%;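 note: UHRF1 SRA domain binding a hemimethylated CpG hairpin DNA probe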
CASP6 VEID inh = human caspase-6 inhibitors, primary screen, biochemical, VEID-R110 fluorescence, single point, set 2; P55212; purified caspase-6, Z-VEID-R110 cleavage fluorescence; inhibition, % at 12.5 µM; 0.53% of 350,000 active; AID 686996, 2013;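 active = mean inhibition across replicates at least about 35%, with every replicate also reaching that limit, limit read from the data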
Target sequence (P55212 24-179 limits assumed): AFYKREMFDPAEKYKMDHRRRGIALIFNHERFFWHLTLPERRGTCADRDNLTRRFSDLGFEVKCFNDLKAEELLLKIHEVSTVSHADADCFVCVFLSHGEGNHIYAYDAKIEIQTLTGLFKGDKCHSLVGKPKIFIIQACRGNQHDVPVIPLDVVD
Target sequence (P55212 194-293 limits assumed): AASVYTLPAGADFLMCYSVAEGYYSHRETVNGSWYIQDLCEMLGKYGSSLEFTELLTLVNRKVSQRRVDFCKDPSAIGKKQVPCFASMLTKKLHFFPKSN
IN multimer up = HIV-1 IN multimer formation enhancers, counter-screen for LEDGF/p75 integration inhibitor project, biochemical, TR-FRET; activation, % at 7.7 µM; AID 1053131, 2014; TR-FRET HIV-1 integrase multimerization; shares compounds with LEDGF integ inh; 17% of 2,000 active; in the data active = activation above about 8.9%
TR-FRET interf = TR-FRET optical interference artefacts, confirmation, artefact control for LEDGF/p75-dependent integration inhibitor project, biochemical, HIV-1 IN multimerization | TR-FRET optical interference counterscreen | shares compounds with LEDGF integ inh | inhibition, % at 7.7 µM | 2,000 tested, under 10 active;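 active = inhibition above the mean over all tested compounds plus 3 SD, which no compound reached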
LEDGF integ conf = inhibitors of HIV-1 IN-LEDGF/p75 DNA integration, confirmation, biochemical, TR-FRET; 36% of 2,000 active; shares compounds with LEDGF integ inh; inhibition, % at 3.7 µM; TR-FRET LEDGF/p75-dependent HIV-1 integration; in the data active = inhibition above about 14%
Numbers stand for hits; n = inactive; x = not tested or not shown. Most compounds without a hit are left out; they make up all but 1.9% or so of the library.

SMILES	NSD2 HMT inh	TDP2 absorb	MBD2 DNA inh	LEDGF integ inh	UHRF1 MBD2 ctr	CASP6 VEID inh	IN multimer up	TR-FRET interf	LEDGF integ conf
CO[C@H]1CN(C)C(=O)c2ccc(NC(=O)C3CCC3)cc2OC[C@H](C)N(C(=O)NC(C)C)C[C@@H]1C	x	x	x	x	x	n	x	x	x
CCNC(=S)NNC(=O)c1csc2c1CCC(C)C2 (configuration not stated)	n	n	n	n	n	x	x	x	x
CC(=O)N1CCN(c2ccc(NCc3ccc(-c4ccc(Br)cc4)o3)cc2)CC1	x	n	n	19	n	n	n	n	n
N#Cc1nc(-c2ccccc2F)oc1NCCc1ccccc1	n	n	n	n	n	x	x	x	x
Cc1nc2c(O)c3c(c(O)c2nc1C)C1C=CC3CC1	x	n	n	21.3	n	n	n	n	n
C[C@@H]1O[C@@H](O[C@@H]2[C@@H](O)[C@H](OCCc3ccc(O)c(O)c3)O[C@H](CO)[C@H]2OC(=O)/C=C/c2ccc(O)c(O)c2)[C@H](O)[C@H](O)[C@H]1O	x	n	n	87	n	n	37	n	88
CO[C@H]1CN(C)C(=O)c2cc(NC(=O)C3CC3)ccc2OC[C@@H](C)N(Cc2ccccc2)C[C@H]1C	x	x	x	x	x	n	x	x	x
O=C(CCN1CCCCC1)NCC[C@@H]1CC[C@@H](NS(=O)(=O)c2cccc(F)c2)[C@H](CO)O1	x	x	x	x	x	n	x	x	x
O=C(NCCNCc1ccc(F)cc1)c1ccco1	x	n	n	21.6	n	x	n	n	n
COC(=O)[C@H]1[C@@H](O)[C@@]2(O)c3c(OC)cc(OC)cc3O[C@@]2(c2ccc(OC)cc2)[C@@H]1c1ccc(F)cc1	x	n	n	14.6	n	n	n	n	n
Cc1ccc(/C=N/NS(=O)(=O)c2ccc([N+](=O)[O-])cc2)o1	n	n	n	n	n	x	x	x	x
CC1(C)Cc2c(sc(NC(=S)NC(=O)c3ccccc3)c2C(=O)O)CO1	n	n	n	n	n	n	x	x	x
N#C[C@@H]1[C@H](c2ccccc2-c2ccccc2)[C@@H](CO)N1c1ncc(-c2ccccc2)s1	x	x	x	x	x	n	x	x	x
COc1ccc(CNC(=O)c2ccc(-n3cncn3)c3ccoc23)cc1OC	n	n	n	n	n	n	x	x	x
CO[C@@H]1CN(C)C(=O)c2cc(NC(=O)c3ccccc3F)ccc2OC[C@H](C)N(C)C[C@@H]1C	x	x	x	x	x	n	x	x	x
COC(=O)/C(C#N)=C/c1ccc(OC(=O)c2ccccn2)cc1	n	n	n	14	n	n	n	n	n
O=c1[nH]c2cc3c(cc2cc1CN(Cc1cccnc1)Cc1nnnn1Cc1ccco1)OCCO3	n	n	n	38.8	34.4	n	14.4	n	27.9
Cc1ccc(-c2csc(NS(=O)(=O)c3cccc(F)c3)n2)o1	n	n	n	15.8	n	40.7	9.0	n	15.2
Cc1ccccc1NC(=S)NNC(=O)c1csc2c1CCC(C)C2 (configuration not stated)	n	n	n	50.7	n	x	n	n	n
CCS(=O)(=O)N1CC(=O)N2[C@@H](CO)[C@H](c3ccc(C#CC4CCCC4)cc3)[C@@H]2C1	x	x	x	x	x	n	x	x	x
COc1ccccc1Nc1nnc(SCc2cc(=O)n3cc(C)ccc3n2)s1	n	n	n	36.2	n	n	n	n	n
C=CCN1CCc2nc(N)sc2CC1	x	n	n	14.2	n	x	n	n	n
CC(C)CC#Cc1ccc2c(c1)O[C@@H](CN(C)C(=O)C1CCOCC1)[C@H](C)CN([C@@H](C)CO)S2(=O)=O	x	x	x	x	x	n	x	x	x
CCOc1ccc(S(=O)(=O)N2CCCC(C(=O)N3CCOCC3)C2)cc1Cl (configuration not stated)	n	n	n	n	n	n	x	x	x
NC(c1csc(Nc2cc(Oc3ccccc3)ncn2)n1)C1CCCCC1 (configuration not stated)	n	n	n	13.4	n	n	n	n	n
SMILES	NSD2 HMT inh	TDP2 absorb	MBD2 DNA inh	LEDGF integ inh	UHRF1 MBD2 ctr	CASP6 VEID inh	IN multimer up	TR-FRET interf	LEDGF integ conf
CCCN(CCC)C(=S)NC(=O)c1ccc(Cl)cc1Cl	n	n	n	16.4	n	x	n	n	n
Cc1noc(C)c1NC(=O)N(C)C[C@@H]1Oc2c(NS(=O)(=O)c3ccc(F)cc3)cccc2C(=O)N([C@@H](C)CO)C[C@@H]1C	x	x	x	x	x	n	x	x	x
CC(=O)c1sc(NCc2ccccc2)nc1C	n	n	n	29	n	n	n	n	n
COc1cc2c(cc1OC)C(C1(O)CCCCC1)NCC2 (configuration not stated)	n	n	n	14.2	n	n	n	n	n
COc1ccccc1NC(=O)/C(C#N)=C/C=C/c1ccco1	x	n	n	25.0	n	x	n	n	n
O=C(O)C[C@H]1CC[C@H](NC(=O)CCN2CCCCC2)[C@@H](CO)O1	x	x	x	x	x	n	x	x	x
CC(C)CSc1nnc(-c2ccco2)n1C	n	n	n	23.4	n	x	n	n	n
S=c1[nH]nc(-c2ccco2)n1-c1ccccc1Cl	n	n	n	n	n	n	x	x	x
CC(C)(C)OC(=O)C[C@H]1C/C=C\C[C@@H](CC(=O)NCCO)C(=O)NC[C@@H](c2ccccc2)OC1=O	x	n	n	76	n	n	n	n	n
Cc1sc2ncnc(N(C)Cc3cccs3)c2c1C	n	n	n	n	n	x	x	x	x
COc1ccc(OC)c(/C=N/NC(=O)CCc2ccc(O)c(O)c2)c1	n	n	n	58.0	n	x	n	n	n
COc1ccc(-c2cnc(N)n2CC2CCCO2)cc1 (configuration not stated)	n	n	n	27.6	n	x	n	n	n
CC(=O)NC(C)(c1ccccc1)c1nc(-c2cccc(C#N)c2)cs1 (configuration not stated)	n	n	n	14	n	n	n	n	n
CC(=O)N1CCN(c2ccc(NCc3cccc4ccccc34)cc2)CC1	n	n	n	n	n	n	x	x	x
